Measured values reported in PubChem BioAssay.
Calls of active or inactive are those of the source.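 Rule for the calls, unless noted: active = GFP response above 150% of the DMSO level; inconclusive = fewer than 70 events counted for a yeast strain; inactive = the rest.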

Assays:
[1] = RPL19A-GFP modulators, yeast TOR pathway, confirmation, cell-based, S. cerevisiae, flow cytometry, cherry picks, mother/daughter gates (AID 2270;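 active = GFP response below 50% of the DMSO control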); settings: S. cerevisiae RPL19A-GFP strain, 3 h, at 10 µM, stronger effect = lower value, 100 = same GFP as DMSO wells
[2] = LAP4-GFP expression modulators in yeast, confirmation, cell-based, cherry picks, flow cytometry, mother/daughter gates (AID 2271;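 active = GFP response above 150% of the DMSO control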;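 note: ratio of sample to DMSO plate mean so 100% equals DMSO level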); settings: S. cerevisiae LAP4-GFP strain, 3 h, at 10 µM, stronger effect = higher value, 100 means same as DMSO control
Outline: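 Test system: GFP-fusion yeast strain / Amount: 0.2 OD600 cells / Buffer or medium: SC medium / Dosing: 10 µM single dose / Incubation: compound exposure 3 h at 30 °C, end-over-end rotation / Detection: HT flow cytometry, GFP fluorescence channel / Evaluation: median GFP fluorescence as percent of plate-mean DMSO wells / Control set: DMSO-only negative wells, rapamycin 400 ng/mL positive wells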

[3] = modulators of MEP2-GFP levels in yeast, confirmation, S. cerevisiae, flow cytometry GFP, cherry picks (AID 2272;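 active = GFP response above 150% of the DMSO control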;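 note: ratio of well signal to plate DMSO mean so 100% equals DMSO level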); settings: S. cerevisiae MEP2-GFP strain, 3 h, at 10 µM, stronger effect = higher value
[4] = AGP1-GFP expression modulators, hit retest, confirmation, cell-based, flow cytometry, S. cerevisiae, cherry picks (AID 2273);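 note: median GFP channel fluorescence over the whole cell population gate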; settings: S. cerevisiae AGP1-GFP strain, 3 h, at 10 µM
[5] = modulators of CIT2-GFP expression in yeast, confirmation, S. cerevisiae, GFP fusion, cherry picks, mother/daughter gates (AID 2274); settings: S. cerevisiae CIT2-GFP strain, flow cytometry, 3 h, at 10 µM, stronger effect = higher value
[6] = measured here: daughter cell gate
[7] = measured here: mother cell gate
[8] = measured here: daughter cell gate response
[9] = measured here: mother cell gate response

SMILES	GFP response vs DMSO [1]	GFP response vs DMSO [1, 6]	GFP response vs DMSO [1, 7]	GFP response relative to DMSO [2]	GFP response relative to DMSO [2, 8]	GFP response relative to DMSO [2, 9]	GFP response vs DMSO [3]	GFP response, % of DMSO [4]	GFP response, % of DMSO [5]	GFP response, % of DMSO [5, 6]	GFP response, % of DMSO [5, 7]
O=C(OCn1ncc(Br)c(Br)c1=O)c1ccccc1Cl	94.1% (inactive)	96.2%	90.1%	172% (active)	150%	167%	112% (inactive)	105% (inactive)	95% (inactive)	104%	86.3%
CCOc1ccc(S(=O)(=O)N2CCc3ccccc3C2)cc1	99.7% (inactive)	97.8%	100%	101% (inactive)	95%	102%	97.5% (inactive)	96.2% (inactive)	92.1% (inactive)	92.7%	91%
COc1ccc(N=Cc2nc(-c3ccccc3)oc2OC(=O)c2ccccc2)cc1	101% (inactive)	101%	101%	108% (inactive)	104%	111%	94.4% (inactive)	98.1% (inactive)	93.4% (inactive)	92.1%	91.8%
NC(=O)COc1ccc(C(=O)/C=C2/C(=O)Nc3ccccc32)cc1	94% (inactive)	93.4%	81%	95.4% (inactive)	91.2%	96.1%	94.1% (inactive)	107% (inactive)	101% (inactive)	103%	101%
COc1ccc(Sc2ncnc3onc(C)c23)cc1	96.7% (inactive)	96.1%	95.4%	118% (inactive)	113%	120%	103% (inactive)	99.1% (inactive)	95.8% (inactive)	99.3%	96%
CCCn1c(=O)c(C(=O)Nc2ccccc2C(=O)OCC)c(O)c2ccccc21	95.1% (inactive)	96.7%	95.2%	95.3% (inactive)	94.4%	97.4%	108% (inactive)	110% (inactive)	100% (inactive)	103%	100%
O=[N+]([O-])c1ccc(Sc2nc3ccccc3o2)c([N+](=O)[O-])c1	93.5% (inactive)	93.4%	92%	157% (active)	151%	158%	114% (inactive)	96% (inactive)	108% (inactive)	109%	100%
O=[N+]([O-])c1ccccc1OCCOc1ccccc1[N+](=O)[O-]	103% (inactive)	101%	100%	106% (inactive)	101%	101%	102% (inactive)	106% (inactive)	105% (inactive)	103%	98.5%
COc1ccc(-c2cc3cc(C(=O)O)ccn3c2C(=O)c2ccccc2)cc1	97% (inactive)	95.6%	98.4%	107% (inactive)	106%	108%	105% (inactive)	98.3% (inactive)	98.3% (inactive)	99.1%	99.7%
O=Nc1c(O)c2ccccc2c2ccccc12	113% (inactive)	109%	111%	114% (inactive)	113%	119%	111% (inactive)	104% (inactive)	107% (inactive)	106%	105%
Cc1ccc2c(c1)c(/C=C/c1cc[n+](C)cc1)c(C)n2C	107% (inactive)	109%	108%	178% (active)	194%	173%	226% (active)	114% (inactive)	184% (active)	191%	177%
COc1cc(NC(=O)c2cc3ccccc3o2)ccc1NC(=O)c1ccco1	99% (inactive)	97.9%	98.9%	96.7% (inactive)	97.6%	96.1%	102% (inactive)	94.1% (inactive)	104% (inactive)	105%	103%
CCN(CC)Cc1c(O)ccc2c(C)c(CC(=O)OC)c(=O)oc12	103% (inactive)	101%	100%	101% (inactive)	97.5%	102%	103% (inactive)	106% (inactive)	100% (inactive)	99.2%	95.6%
Cc1nc2c(-c3ccc(F)cc3)cnn2c(N)c1-c1ccccc1	99.6% (inactive)	97.9%	98.8%	101% (inactive)	97.5%	100%	103% (inactive)	96.7% (inactive)	103% (inactive)	101%	104%
COc1ccc(-c2cc(=O)n(-c3nc4ccccc4[nH]3)[nH]2)cc1	98.6% (inactive)	101%	99.3%	117% (inactive)	119%	113%	103% (inactive)	98% (inactive)	95.9% (inactive)	97.4%	94.4%
Cc1ccc(-n2nc(C)c3c(C)c(CCC(=O)O)c(C)nc32)cc1	102% (inactive)	100%	103%	101% (inactive)	101%	100%	96.8% (inactive)	100% (inactive)	102% (inactive)	101%	102%
Cc1ccc(-c2nnc(NC(=O)c3ccc([N+](=O)[O-])o3)o2)c(C)c1	101% (inactive)	99.3%	99.8%	161% (active)	133%	160%	108% (inactive)	92.3% (inactive)	95.8% (inactive)	99.3%	91.5%

SMILES	GFP response vs DMSO [1]	GFP response vs DMSO [1, 6]	GFP response vs DMSO [1, 7]	GFP response relative to DMSO [2]	GFP response relative to DMSO [2, 8]	GFP response relative to DMSO [2, 9]	GFP response vs DMSO [3]	GFP response, % of DMSO [4]	GFP response, % of DMSO [5]	GFP response, % of DMSO [5, 6]	GFP response, % of DMSO [5, 7]
O=C(CC1SC(=Nc2ccccc2F)N(CCN2CCOCC2)C1=O)Nc1ccc(F)cc1F (stereo not drawn)	96.8% (inactive)	97.4%	96.6%	95.4% (inactive)	96%	94%	102% (inactive)	97.8% (inactive)	98.3% (inactive)	99.1%	98.5%
Cc1ccccc1N1C(=O)C(Cl)=C(N2CCN(c3ccccc3)CC2)C1=O	100% (inactive)	98.7%	100%	101% (inactive)	102%	102%	100% (inactive)	93% (inactive)	95.2% (inactive)	94.8%	94.4%
CCOC(=O)C1=C(Cc2ccc(Cl)cc2)C(=O)c2ccccc2C1=O	99.1% (inactive)	98.5%	98.1%	112% (inactive)	107%	111%	104% (inactive)	97.3% (inactive)	99.3% (inactive)	102%	94.5%
CCC(C)(C)NC(=O)C(c1cccs1)N(CC1CCCO1)C(=O)Cn1nnc2ccccc21 (stereo not drawn)	95.3% (inactive)	95.9%	94.4%	98.9% (inactive)	96%	99.5%	101% (inactive)	102% (inactive)	101% (inactive)	105%	102%
Fc1ccc(/C=N/Nc2nc(-c3cccnc3)nc3ccccc23)cc1	94.5% (inactive)	92.5%	95%	107% (inactive)	105%	111%	102% (inactive)	94.6% (inactive)	93.9% (inactive)	96.5%	91.2%
Fc1cccc(Cl)c1Cn1ncc2ccccc21	97.6% (inactive)	96.1%	96.3%	102% (inactive)	99.1%	100%	99% (inactive)	101% (inactive)	97.3% (inactive)	97.4%	96.8%
CCOc1ccc2ccccc2c1C(=O)N1CCN(c2ccccc2)CC1	97.8% (inactive)	98.4%	96.3%	105% (inactive)	105%	105%	99.3% (inactive)	98.4% (inactive)	93.1% (inactive)	94%	93.8%
O=S(=O)(c1ccccc1)N1N=C(c2cccs2)CC1c1ccc(F)cc1 (stereo not drawn)	99.7% (inactive)	97.8%	100%	97.4% (inactive)	94.1%	101%	100% (inactive)	104% (inactive)	97.8% (inactive)	96.5%	98.7%
O=C(NCc1ccc2c(c1)OCO2)c1nc(S(=O)(=O)Cc2ccccc2)ncc1Cl	97.8% (inactive)	96.2%	97.4%	109% (inactive)	102%	109%	99.5% (inactive)	94.5% (inactive)	99.3% (inactive)	98.3%	96.8%
Cc1cc(NCCCN2CCOCC2)n2ncc(-c3ccccc3)c2n1	99.3% (inactive)	98.1%	99.6%	96.2% (inactive)	95.6%	98.3%	102% (inactive)	102% (inactive)	95.2% (inactive)	98.1%	93.4%
Cc1ccc(Sc2ccc([N+](=O)[O-])cc2[N+](=O)[O-])nc1	99.7% (inactive)	101%	100%	103% (inactive)	100%	105%	97.8% (inactive)	97.4% (inactive)	104% (inactive)	99.7%	105%
O=C(N/N=C/c1ccc(Cl)cc1Cl)c1cccc(F)c1	97% (inactive)	92.7%	97.3%	104% (inactive)	98.2%	109%	103% (inactive)	101% (inactive)	86% (inactive)	84.1%	84.8%
CC(=O)c1ccc(Sc2ccccn2)c([N+](=O)[O-])c1	98.4% (inactive)	99.4%	95.8%	99.2% (inactive)	99.2%	97.2%	102% (inactive)	93.1% (inactive)	101% (inactive)	103%	99.7%
Cc1nn(Cc2c(Cl)cccc2Cl)c(C)c1NC(=O)c1sc2ccccc2c1Cl	94.8% (inactive)	95.7%	95.8%	95.3% (inactive)	93.6%	98.5%	99.5% (inactive)	108% (inactive)	104% (inactive)	100%	106%
N#C/C(=C\c1c(N2CCC(C(N)=O)CC2)nc2ccccn2c1=O)C(=O)NCc1ccco1	97.8% (inactive)	98.8%	97.6%	101% (inactive)	99.3%	99.5%	102% (inactive)	99.3% (inactive)	104% (inactive)	102%	101%
Cc1ccccc1N1C(=O)c2sc3nc4c(c(=O)n3c2C1=O)CCC4	96.2% (inactive)	94.9%	96.3%	107% (inactive)	107%	110%	99% (inactive)	102% (inactive)	90.1% (inactive)	90.2%	88.2%
